In ChEMBL document CHEMBL1134798, “Pharmacological evaluation of a diarylmethylene-piperidine derivative: a new potent atypical antipsychotic?” (Bioorg Med Chem Lett, 2001):
Activity calls are given as the source filed them. The calls are words filed in the database; no cut-off is given here.

How the values were obtained:
Mus musculus [1] = organism: Mus musculus; experiment: Induction of convulsions in mice evaluated in IRWIN-test; format: functional
Outline: (§1)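 Irwin observational test run to a standard protocol after ip administration.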

Mus musculus [2] = experiment: Decrease in number of avoidance responses in mice at a dose ~10 mg/kg; format: functional; settings: at 10 mg/kg
Mus musculus [3] = experiment: Effective dose required for inhibition of apomorphine(sc, 2.5 mg/kg ) induced climbing in mice on ip administration; format: functional; settings: route intraperitoneal
Outline: (§2)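 Apomorphine hydrochloride given sc at 2.5 mg/kg to induce climbing and stereotypy. Compounds dosed 30 min earlier, groups of eight mice. ED50 for each behaviour by non-linear regression.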

Mus musculus [4] = experiment: Anticholinergic effect evaluated in mice using oxotremorine induced tremors(ip); format: functional
Outline: (§3)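 Mice were dosed ip 30 min before oxotremorine (0.25 mg/kg ip), in groups of six. Salivation and tremors were scored every 5 min for 30 min. ED50 was derived by non-linear regression.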

Mus musculus [5] = experiment: Effective dose required for inhibition of apomorphine(sc, 2.5 mg/kg ) induced stereotypy in mice on […]; format: functional
Outline: (§4)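 Mice were dosed po 30 min before apomorphine hydrochloride (2.5 mg/kg sc), in groups of eight. ED50 for inhibition of climbing or stereotypy was derived by non-linear regression.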

Mus musculus [6] = organism: Mus musculus; experiment: Induction of sedation in mice evaluated in IRWIN-test; format: functional; outline: as §1
Mus musculus [7] = organism: Mus musculus; experiment: Lethality in mice evaluated in IRWIN-test; format: functional; outline: as §1
Mus musculus [8] = experiment: Decrease in number of avoidance responses in mice at a dose ~25 mg/kg; format: functional
Mus musculus [9] = experiment: Effective dose required for inhibition of DOI-induced head-twitches in mice on ip administration; format: functional
Outline: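 Head-twitches elicited by ip (±)-DOI hydrochloride, 1.6 mg/kg. Mice (groups of eight) pretreated ip 30 min before DOI. Twitches counted for 5 min starting 5 min after DOI. ED50 by non-linear regression.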

Mus musculus [10] = experiment: Decrease in number of avoidance responses in mice at a dose ~50 mg/kg; format: functional
Mus musculus [11] = experiment: Effective dose required for inhibition of apomorphine(sc, 2.5 mg/kg ) induced climbing in mice on po administration; format: functional; outline: as §4
Rattus norvegicus [12] = experiment: Increase in heart rate by the compound at a dose of 10.5 mg/kg in rats; format: functional
Mus musculus [13] = experiment: Induction of catalepsy up to a dose of 160 mg/kg when administered po in mice; No induction; format: functional, organism-based; set-up: dose 160 mg/kg
Mus musculus [14] = experiment: Anticholinergic effect evaluated in mice using oxotremorine induced salivation(ip); format: functional; outline: as §3
Mus musculus [15] = experiment: Effective dose required for inhibition of apomorphine(sc, 2.5 mg/kg ) induced stereotypy in mice on ip administration; format: functional; settings: route intraperitoneal; outline: as §2
Rattus norvegicus [16] = experiment: Decrease in arterial blood pressure by the compound at a dose of 32.7 mg/kg in rats 0.5-2.5h after administration; format: functional, Artery
Mus musculus [17] = experiment: Antagonistic activity on amphetamine-induced stereotypy at a dose of 100 umol/kg (p<0.05); format: functional
Mus musculus [18] = experiment: Decrease in number of avoidance responses in mice at a dose ~60 mg/kg; format: functional; settings: at 60 mg/kg
Rattus norvegicus [19] = experiment: Increase in heart rate by the compound at a dose of 43.1-431 mg/kg in rats on oral administration; No significant; format: functional, organism-based
Mus musculus [20] = organism: Mus musculus; experiment: Anticholinergic effect evaluated in mice using oxotremorine induced tremors; format: functional
Outline: (§5)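 Oxotremorine 0.25 mg/kg ip induced tremors and salivation. Compounds were given ip 30 min beforehand, groups of six mice. Scoring every 5 min over 30 min. ED50 from non-linear regression.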

D(4) dopamine receptor = biological target: T1, D(4) dopamine receptor (Homo sapiens, UniProt P21917); experiment: In vitro binding affinity for Dopamine receptor D4
T1 sequence (P21917 whole entry): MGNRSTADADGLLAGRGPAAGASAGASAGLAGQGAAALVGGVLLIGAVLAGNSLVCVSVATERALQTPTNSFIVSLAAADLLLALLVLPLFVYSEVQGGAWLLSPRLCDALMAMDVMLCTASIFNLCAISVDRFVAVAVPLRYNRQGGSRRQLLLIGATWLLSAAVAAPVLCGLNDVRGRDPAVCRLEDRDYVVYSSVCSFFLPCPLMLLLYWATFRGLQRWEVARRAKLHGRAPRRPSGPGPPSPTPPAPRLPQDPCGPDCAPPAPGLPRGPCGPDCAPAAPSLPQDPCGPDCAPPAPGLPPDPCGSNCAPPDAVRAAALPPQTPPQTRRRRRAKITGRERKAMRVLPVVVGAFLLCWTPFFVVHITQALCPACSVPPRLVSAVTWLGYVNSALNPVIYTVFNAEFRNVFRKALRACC

Mus musculus [21] = experiment: Decrease in number of avoidance responses in mice at a dose ~115 mg/kg; format: functional
[22] = biological target: Serotonin 2 (5-HT2) receptor (Homo sapiens, UniProt P41595+P28223+P28335); experiment: In vitro binding affinity for 5-hydroxytryptamine 2 receptor; format: protein assay
Rattus norvegicus [23] = experiment: Decrease in arterial blood pressure by the compound at a dose of 43.1-431 mg/kg in rats 24 hr after oral administration; No significant; format: functional, organism-based; settings: Artery
Mus musculus [24] = experiment: Decrease in number of avoidance responses in mice at a dose ~100 mg/kg; format: functional; settings: at 100 mg/kg
Mus musculus [25] = experiment: Decrease in number of avoidance responses in mice at a dose ~110 mg/kg; format: functional
Mus musculus [26] = experiment: Decrease in d-amphetamine-induced hyperactivity at a dose of 10 umol/kg (p<0.01); format: functional
Mus musculus [27] = organism: Mus musculus; experiment: Anticholinergic effect evaluated in mice using oxotremorine induced salivation; format: functional; outline: as §5

Structure (SMILES)	Activity (Mus musculus [1])	ED50 (Mus musculus [3]) [µmol/kg]	ED50 (Mus musculus [5]) [µmol/kg]	Activity (Mus musculus [6])	Activity (Mus musculus [7])	ED50 (Mus musculus [9]) [µmol/kg]	ED50 (Mus musculus [11]) [µmol/kg]	ED50 (Mus musculus [15]) [µmol/kg]	further results
CN1CCN(C2=Nc3cc(Cl)ccc3Nc3ccccc32)CC1 [CLOZAPINE]	180	28	62	3.2	320	1.5	30	67	Decrease in No. of avoidence responses (Mus musculus [2]): 10%; Activity (Mus musculus [4]): 12; Decrease in No. of avoidence responses (Mus musculus [8]): 65%; Decrease in No. of avoidence responses (Mus musculus [10]): 85%; Increase in heart rate (Rattus norvegicus [12]): 49%; Induction of catalepsy (Mus musculus [13]): inactive; Activity (Mus musculus [14]): 8; Decrease in arterial blood pressure (Rattus norvegicus [16]): 32%
NC(=O)C1CCC(CN2CCC(=C(c3ccccc3)c3ccc(F)cc3)CC2)O1 (configuration not stated)	320	46	290	100	1000	16	140	69	Decrease (Mus musculus [17]): 13%; Decrease in No. of avoidence responses (Mus musculus [18]): 12.5%; Increase in heart rate (Rattus norvegicus [19]): inactive; Activity (Mus musculus [20]): 32; Ki (D(4) dopamine receptor): 158 nM; Decrease in No. of avoidence responses (Mus musculus [21]): 80%; Log Ki [22]: -7.5; Decrease in arterial blood pressure (Rattus norvegicus [23]): inactive; Decrease in No. of avoidence responses (Mus musculus [24]): 27%; Decrease in No. of avoidence responses (Mus musculus [25]): 45%; Decrease (Mus musculus [26]): 44%; Activity (Mus musculus [27]): 20
O=C(CCCN1CCC(O)(c2ccc(Cl)cc2)CC1)c1ccc(F)cc1 [HALOPERIDOL]		0.32				0.61		0.31	
OCCOCCN1CCN(C2=Nc3ccccc3Sc3ccccc32)CC1 [QUETIAPINE]		51				9		60	
